ChEMBL document CHEMBL1156332, “Polysubstituted pyrazoles, part 6. Synthesis of some 1-(4-chlorophenyl)-4-hydroxy-1H-pyrazol-3-carbonyl derivatives linked to nitrogenous heterocyclic ring systems as potential antitumor agents” (2010)
Active and inactive are the calls of the source. No cut-off for these calls is given here.

How the values were obtained:
Type in all cases: functional
SF-539 = test: Growth inhibition of human SF539 cells after 48 hrs by sulforhodamine B assay; conditions: SF-539, 48 h
Method in brief: (§1)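 Adherent lines plated and held 24 h at 37 °C, 5% CO2, 100% humidity; time-zero plates TCA-fixed at drug addition. Drugs from DMSO stocks were made into five concentrations by 10-fold or half-log serial dilution and applied for 48 h continuous exposure. Cells were fixed with cold TCA (10% final) for 60 min at 4 °C, then stained with 0.4% SRB in 1% acetic acid for 10 min. Dye was solubilized in 10 mM Tris base and read at 515 nm. GI50 was taken from log concentration–growth curves.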

SF-295 = test: Growth inhibition of human SF295 cells after 48 hrs by sulforhodamine B assay; conditions: SF-295, 48 h
Method in brief: (§2)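 NCI 60-line panel, five concentrations (0.01–100 µM) from DMSO stock diluted in medium with gentamicin. Cells were plated 24 h before dosing, with time-zero plates fixed at drug addition, then exposed 48 h at 37 °C, 5% CO₂. Adherent cells were fixed with cold TCA (10% final) and suspension cells with 16% TCA. Staining used 0.4% SRB, solubilised in 10 mM Tris and read at 515 nm. GI₅₀ was taken from log concentration–% growth curves.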

OVCAR-4 = test: Growth inhibition of human OVCAR4 cells after 48 hrs by sulforhodamine B assay; conditions: OVCAR-4, 48 h; method in brief: as §2
[1] = Growth inhibition of human NCI-H322 cells after 48 hrs by sulforhodamine B assay; conditions: NCI-H322, 48 h; method in brief: as §2
UACC-257 = test: Growth inhibition of human UACC257 cells after 48 hrs by sulforhodamine B assay; conditions: UACC-257, 48 h; method in brief: as §1
SNB-19 = test: Growth inhibition of human SNB19 cells after 48 hrs by sulforhodamine B assay; conditions: SNB-19, 48 h; method in brief: as §1
T47D = test: Growth inhibition of human T47D cells after 48 hrs by sulforhodamine B assay; method in brief: as §1
MDA-MB-435 = test: Growth inhibition of human MDA-MB-435 cells after 48 hrs by sulforhodamine B assay; conditions: MDA-MB-435, 48 h; method in brief: as §2
HOP-92 = test: Growth inhibition of human HOP92 cells after 48 hrs by sulforhodamine B assay; conditions: HOP-92, 48 h; method in brief: as §2
SW-620 = test: Growth inhibition of human SW620 cells after 48 hrs by sulforhodamine B assay; conditions: SW-620, 48 h; method in brief: as §1
[2] = Cytotoxicity against human colon cancer cells after 48 hrs by sulforhodamine B assay; conditions: Cancer cell lines
Method in brief: (§3)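 NCI five-dose screen: about 60 human tumour lines grouped into nine subpanels were plated and incubated 24 h before dosing. Compounds went in as DMSO stock and were diluted in medium to five final concentrations (0.01–100 µM). Exposure was 48 h continuous at 37 °C, 5% CO₂, followed by TCA fixation and SRB staining read at 515 nm. Per-line GI₅₀, TGI and LC₅₀ came from log concentration–% growth curves, averaged per subpanel as MG-MID.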

[3] = Cytotoxicity against human lung cancer cells after 48 hrs by sulforhodamine B assay; conditions: Cancer cell lines; method in brief: as §3
MOLT-4 = test: Growth inhibition of human MOLT4 cells after 48 hrs by sulforhodamine B assay; conditions: MOLT-4, 48 h; method in brief: as §2
DU-145 = test: Growth inhibition of human DU145 cells after 48 hrs by sulforhodamine B assay; conditions: DU-145, 48 h; method in brief: as §2
OVCAR-5 = test: Growth inhibition of human OVCAR5 cells after 48 hrs by sulforhodamine B assay; conditions: OVCAR-5, 48 h; method in brief: as §2
U-251 = test: Growth inhibition of human U251 cells after 48 hrs by sulforhodamine B assay; conditions: U-251, 48 h; method in brief: as §1
NCI-H226 = test: Growth inhibition of human NCI-H226 cells after 48 hrs by sulforhodamine B assay; conditions: NCI-H226, 48 h; method in brief: as §2
[4] = Cytotoxicity against human breast cancer cells after 48 hrs by sulforhodamine B assay; conditions: Cancer cell lines; method in brief: as §3
[5] = Cytotoxicity against human melanoma cells after 48 hrs by sulforhodamine B assay; conditions: Melanoma cell; for CC50: read-out: LC50 (the source's name); method in brief: as §3
HCT-116 = test: Growth inhibition of human HCT116 cells after 48 hrs by sulforhodamine B assay; conditions: HCT-116, 48 h; method in brief: as §2
EKVX = test: Growth inhibition of human EKVX cells after 48 hrs by sulforhodamine B assay; method in brief: as §2
UO-31 = test: Growth inhibition of human UO31 cells after 48 hrs by sulforhodamine B assay; conditions: UO-31, 48 h; method in brief: as §1
ACHN = test: Growth inhibition of human ACHN cells after 48 hrs by sulforhodamine B assay; method in brief: as §2
NCI/ADR-RES = test: Growth inhibition of human NCI/ADR-RES cells after 48 hrs by sulforhodamine B assay; method in brief: as §2
PC-3 = test: Growth inhibition of human PC3 cells after 48 hrs by sulforhodamine B assay; conditions: PC-3, 48 h; method in brief: as §2
SK-MEL-2 = test: Growth inhibition of human SK-MEL-2 cells after 48 hrs by sulforhodamine B assay; method in brief: as §1
786-0 = test: Growth inhibition of human 786-0 cells after 48 hrs by sulforhodamine B assay; conditions: 786-0, 48 h; method in brief: as §2
NCI-H23 = test: Growth inhibition of human NCI-H23 cells after 48 hrs by sulforhodamine B assay; conditions: NCI-H23, 48 h; method in brief: as §2
SR = test: Growth inhibition of human SR cells after 48 hrs by sulforhodamine B assay
Method in brief: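 Suspension leukemia line pre-incubated 24 h at 37 °C, 5% CO2; time-zero plates fixed at drug addition. Five drug concentrations were made by serial dilution from DMSO stocks and applied for 48 h. Settled cells were fixed with 80% TCA (16% final), stained with 0.4% SRB in 1% acetic acid, solubilized in 10 mM Tris base, and read at 515 nm. GI50 = concentration giving 50% decrease in net growth.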

Row | Structure (SMILES) | GI50 (SF-539) | GI50 (SF-295) | GI50 (OVCAR-4) | GI50 [1] | GI50 (UACC-257) | GI50 (SNB-19) | GI50 (T47D) | GI50 (MDA-MB-435) | GI50 (HOP-92) | GI50 (SW-620) | GI50 [2] | TGI [2] | GI50 [3] | TGI [3] | GI50 (DU-145) | GI50 (OVCAR-5) | GI50 (U-251) | GI50 (NCI-H226) | GI50 [4] | GI50 [5] | also measured
1 | O=C(c1nn(-c2ccc(Cl)cc2)cc1O)n1nc(-c2ccco2)cc1C(F)(F)F | 2.81 µM | 0.48 µM | 2.43 µM | 0.83 µM | 2.67 µM | 4.37 µM | 4.16 µM | 1.97 µM | 4.9 µM | 4.75 µM | 4.59 µM | 88.5 µM | 3.19 µM | 78.9 µM | 10.5 µM | 2.6 µM | 5.86 µM | 2.71 µM | 3.07 µM | 4.14 µM | GI50 (MOLT-4): 2.55 µM; TGI [4]: 77 µM; TGI [5]: 63.7 µM; CC50 [5]: 89.4 µM; GI50 (HCT-116): 2 µM; GI50 (EKVX): 1.99 µM; GI50 (UO-31): 3.84 µM; GI50 (ACHN): 2.53 µM; GI50 (NCI/ADR-RES): 1.6 µM; GI50 (PC-3): 26.3 µM; GI50 (SK-MEL-2; SK-MEL-2, 48 h): 3.82 µM; GI50 (786-0): 6.6 µM; GI50 (NCI-H23): 5.59 µM
2 | Cc1cc(C)n(C(=O)c2nn(-c3ccc(Cl)cc3)cc2O)n1 | 3.05 µM | 1.81 µM | 9.19 µM | 6.17 µM | 16.6 µM | 3.6 µM | 3.66 µM | 3.94 µM | 4.52 µM | 8.02 µM | 8.13 µM | 85.1 µM | 4.69 µM | 81.7 µM | 6.23 µM | 4.98 µM | 2.68 µM | 4.66 µM | 4.96 µM | 4.95 µM | GI50 (SR): inactive; TGI [5]: 71.4 µM; CC50 [5]: 92.8 µM; GI50 (HCT-116): 3.42 µM; GI50 (EKVX): 4.87 µM; GI50 (UO-31): 3.01 µM; GI50 (ACHN): 3.77 µM; GI50 (NCI/ADR-RES): 4.42 µM; GI50 (PC-3): 7.05 µM; GI50 (786-0): 9.64 µM; GI50 (NCI-H23): 3.31 µM
3 | O=C1CC(=O)N(C(=O)c2nn(-c3ccc(Cl)cc3)cc2O)N1 | 0.37 µM | 0.15 µM | 1.52 µM | 0.53 µM | 1.86 µM | 0.51 µM | 0.45 µM | 0.33 µM | 0.5 µM | 2.32 µM | 1.51 µM | 86.2 µM | 0.51 µM | 80.3 µM | 0.98 µM | 8.08 µM | 0.18 µM | 0.73 µM | 0.82 µM | 1.6 µM | GI50 (SR): 0.26 µM; GI50 (MOLT-4): 0.41 µM; TGI [4]: 79.6 µM; TGI [5]: 50.1 µM; CC50 [5]: 85.2 µM; GI50 (HCT-116): 0.34 µM; GI50 (EKVX): 0.85 µM; GI50 (UO-31): 0.55 µM; GI50 (ACHN): 0.58 µM; GI50 (NCI/ADR-RES): 0.94 µM; GI50 (PC-3): 0.36 µM; GI50 (SK-MEL-2): inactive; GI50 (786-0): 3.77 µM; GI50 (NCI-H23): 0.49 µM
